The source of these data is ChEMBL document CHEMBL1795253, “Synthesis and biological evaluation in U87MG glioma cells of (ethynylthiophene)sulfonamido-based hydroxamates as matrix metalloproteinase inhibitors” (Eur J Med Chem, 2011).

For one experiment, the target named is Neutrophil collagenase (Homo sapiens, UniProt P22894). Kind of experiment: Inhibition of human MMP8 by fluorometric assay.
In experiment [1] the target is Matrix metalloproteinase-14 (Homo sapiens, UniProt P50281). Kind of experiment: Inhibition of human MMP14 by fluorometric assay. In short, it runs like this: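 Pro-enzymes activated with APMA (2 mM 2 h, MMP-1; 2 mM 1 h, MMP-2/-8; 1 mM 1 h, MMP-9; all 37 °C) or trypsin then soybean trypsin inhibitor (MMP-3). MMP-14 was catalytic domain. Enzyme (MMP-1 2.0, MMP-2 0.5, MMP-3 5.0, MMP-8 1.5, MMP-9 1.3, MMP-14 1.0 nM) with inhibitor at 7 concentrations, 2 h, 25 °C, in Tris pH 7.5, 1% DMSO.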

Experiment [2] is described as follows: Antiinvasive activity against human U87MG cells at 5 nM after 24 hrs by Matrigel basement membrane transwell assay. It is filed as functional, U-87MG ATCC. In a few lines:
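U87MG cells (maintained in RPMI, 10% FBS, 37 °C, 5% CO2) suspended serum-free, 60,000 per upper transwell (8.0 μm filters coated with Matrigel 0.32 mg/mL), with inhibitor 5 nM, DMSO vehicle ≤1%. Lower chamber RPMI with 10% FBS. Invasion 24 h at 37 °C. Lower-surface cells fixed with p-formaldehyde, crystal violet-stained, counted in 5 fields. Inhibition versus untreated control. Duplicate, ≥3 experiments, mean ± S.E.M.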

Experiment [3] has as its target T1, Matrix metalloproteinase-25 (Homo sapiens, UniProt Q9NPA2).
T1 sequence (Q9NPA2 whole entry): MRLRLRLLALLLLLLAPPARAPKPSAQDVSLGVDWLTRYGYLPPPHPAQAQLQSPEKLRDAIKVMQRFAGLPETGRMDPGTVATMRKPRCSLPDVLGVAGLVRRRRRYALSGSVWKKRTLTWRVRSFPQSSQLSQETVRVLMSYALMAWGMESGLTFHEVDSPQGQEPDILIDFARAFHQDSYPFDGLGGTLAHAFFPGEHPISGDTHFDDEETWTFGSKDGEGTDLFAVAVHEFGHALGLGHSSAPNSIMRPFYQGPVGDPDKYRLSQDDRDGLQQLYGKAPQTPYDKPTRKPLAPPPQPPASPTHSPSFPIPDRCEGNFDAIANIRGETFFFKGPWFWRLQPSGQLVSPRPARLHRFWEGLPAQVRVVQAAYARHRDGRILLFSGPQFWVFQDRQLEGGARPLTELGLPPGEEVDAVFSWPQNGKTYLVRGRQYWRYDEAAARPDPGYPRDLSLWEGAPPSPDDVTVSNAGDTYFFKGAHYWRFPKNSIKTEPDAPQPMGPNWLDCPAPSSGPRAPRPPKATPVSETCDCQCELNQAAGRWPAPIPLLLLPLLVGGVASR
Kind of experiment: Inhibition of human MMP25 by fluorometric assay. In short, it runs like this:
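E. coli-expressed, refolded MMP-25 catalytic domain added to MOCAcPLGLA2pr(Dnp)AR-NH2 plus varying inhibitor in HEPES pH 7.5 with 5 mM CaCl2, 0.01% Brij-35, 5% DMSO, 25 °C. Initial rates from fluorescence (ex 328/em 393 nm), read every 4 s over 10 min.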

Experiment [4] in a line: Cytotoxicity against human U87MG cells assessed as dead cells at 5 nM after 24 hrs by trypan blue exclusion assay. The format is functional, U-87MG ATCC. In a few lines: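 U87MG human glioblastoma cells (RPMI, 10% FBS, 2 mM L-glutamine, penicillin/streptomycin, 1% non-essential amino acids, 37 °C, 5% CO2) seeded at 30,000 cells/cm2 in serum-free medium with 5 nM compound, DMSO vehicle ≤1% final, for 24 h. Cells lightly trypsinized, pelleted 800 x g 5 min, stained with 0.4% Trypan Blue in 0.9% NaCl, counted by haemocytometer; mean ± S.E.M., ≥3 experiments in duplicate.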

The target in a further experiment is T2, Interstitial collagenase (Homo sapiens, UniProt P03956).
T2 sequence (P03956 whole entry): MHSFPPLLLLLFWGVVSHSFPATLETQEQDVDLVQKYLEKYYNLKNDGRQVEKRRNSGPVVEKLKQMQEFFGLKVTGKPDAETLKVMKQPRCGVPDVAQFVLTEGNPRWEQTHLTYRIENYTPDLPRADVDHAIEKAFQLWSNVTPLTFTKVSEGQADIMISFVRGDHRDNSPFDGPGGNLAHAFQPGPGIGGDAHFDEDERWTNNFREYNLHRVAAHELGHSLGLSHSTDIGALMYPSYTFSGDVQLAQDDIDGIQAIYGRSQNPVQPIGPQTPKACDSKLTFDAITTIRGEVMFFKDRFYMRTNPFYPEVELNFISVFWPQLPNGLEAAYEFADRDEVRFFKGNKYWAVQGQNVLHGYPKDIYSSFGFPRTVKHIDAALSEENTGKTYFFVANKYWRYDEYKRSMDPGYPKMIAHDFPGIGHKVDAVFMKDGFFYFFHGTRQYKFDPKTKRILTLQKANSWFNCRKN
Kind of experiment: Inhibition of human MMP1 by fluorometric assay.

Another experiment concerns the target Stromelysin-1 (Homo sapiens, UniProt P08254). The experiment is described as follows: Inhibition of human MMP3 by fluorometric assay.
Experiment [5] addresses Matrix metalloproteinase-9 (Homo sapiens, UniProt P14780). Kind of experiment: Inhibition of human MMP9 by fluorometric assay.
Experiment [6] deals with 72 kDa type IV collagenase (Homo sapiens, UniProt P08253). Kind of experiment: Inhibition of human MMP2 by fluorometric assay.
Chain of 72 kDa type IV collagenase (P08253 whole entry): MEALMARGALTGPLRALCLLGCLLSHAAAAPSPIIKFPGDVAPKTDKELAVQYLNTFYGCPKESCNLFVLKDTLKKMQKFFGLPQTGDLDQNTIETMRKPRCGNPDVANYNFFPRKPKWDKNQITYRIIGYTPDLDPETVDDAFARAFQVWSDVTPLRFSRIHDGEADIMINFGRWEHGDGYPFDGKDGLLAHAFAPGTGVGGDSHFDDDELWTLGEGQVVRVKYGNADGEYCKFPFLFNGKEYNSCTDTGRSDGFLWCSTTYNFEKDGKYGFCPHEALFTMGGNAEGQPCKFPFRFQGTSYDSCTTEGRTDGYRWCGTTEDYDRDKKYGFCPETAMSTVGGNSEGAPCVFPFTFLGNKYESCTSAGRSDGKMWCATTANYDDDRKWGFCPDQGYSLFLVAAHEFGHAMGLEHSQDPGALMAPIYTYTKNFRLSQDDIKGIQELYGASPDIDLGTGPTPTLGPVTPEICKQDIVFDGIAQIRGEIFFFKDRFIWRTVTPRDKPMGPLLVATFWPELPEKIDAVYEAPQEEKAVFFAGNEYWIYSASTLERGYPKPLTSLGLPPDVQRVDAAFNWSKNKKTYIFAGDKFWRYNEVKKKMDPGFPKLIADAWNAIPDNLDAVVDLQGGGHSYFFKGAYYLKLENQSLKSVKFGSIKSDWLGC
In the next experiment the test system is U-87MG ATCC. Kind of experiment: (§1) Antiinvasive activity against human U87MG cells after 24 hrs by Matrigel basement membrane transwell assay. The format is functional, cell-based. In a few lines:
(§2)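 Transwell filters (8.0 μm pores) coated with Matrigel (0.32 mg/mL) overnight at room temperature. U87MG cells in serum-free medium (60,000/400 μL) with inhibitor (1, 5, 25, 125 nM; DMSO ≤1%) in upper chamber; RPMI + 10% FBS below. 37 °C, 24 h.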

Experiment [7] is described as follows: as §1. It is filed as functional, cell-based. The conditions noted are these: u-87mg atcc. In short, it runs like this:
as §2

Chain of Neutrophil collagenase (P22894 whole entry, the tested form may be a part): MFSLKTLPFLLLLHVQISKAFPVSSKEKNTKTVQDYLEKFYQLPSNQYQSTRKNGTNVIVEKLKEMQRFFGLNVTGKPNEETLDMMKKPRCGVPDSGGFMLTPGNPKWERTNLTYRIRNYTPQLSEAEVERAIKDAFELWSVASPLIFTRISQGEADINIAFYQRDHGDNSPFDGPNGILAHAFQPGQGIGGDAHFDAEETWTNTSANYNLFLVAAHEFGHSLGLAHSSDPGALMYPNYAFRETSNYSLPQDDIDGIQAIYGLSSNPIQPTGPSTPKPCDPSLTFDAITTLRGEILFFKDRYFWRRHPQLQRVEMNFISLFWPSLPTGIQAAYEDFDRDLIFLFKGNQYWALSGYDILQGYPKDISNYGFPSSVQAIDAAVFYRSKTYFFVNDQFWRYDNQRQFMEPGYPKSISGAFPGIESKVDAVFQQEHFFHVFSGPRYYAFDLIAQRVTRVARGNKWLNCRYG
Chain of Matrix metalloproteinase-9 (P14780 whole entry): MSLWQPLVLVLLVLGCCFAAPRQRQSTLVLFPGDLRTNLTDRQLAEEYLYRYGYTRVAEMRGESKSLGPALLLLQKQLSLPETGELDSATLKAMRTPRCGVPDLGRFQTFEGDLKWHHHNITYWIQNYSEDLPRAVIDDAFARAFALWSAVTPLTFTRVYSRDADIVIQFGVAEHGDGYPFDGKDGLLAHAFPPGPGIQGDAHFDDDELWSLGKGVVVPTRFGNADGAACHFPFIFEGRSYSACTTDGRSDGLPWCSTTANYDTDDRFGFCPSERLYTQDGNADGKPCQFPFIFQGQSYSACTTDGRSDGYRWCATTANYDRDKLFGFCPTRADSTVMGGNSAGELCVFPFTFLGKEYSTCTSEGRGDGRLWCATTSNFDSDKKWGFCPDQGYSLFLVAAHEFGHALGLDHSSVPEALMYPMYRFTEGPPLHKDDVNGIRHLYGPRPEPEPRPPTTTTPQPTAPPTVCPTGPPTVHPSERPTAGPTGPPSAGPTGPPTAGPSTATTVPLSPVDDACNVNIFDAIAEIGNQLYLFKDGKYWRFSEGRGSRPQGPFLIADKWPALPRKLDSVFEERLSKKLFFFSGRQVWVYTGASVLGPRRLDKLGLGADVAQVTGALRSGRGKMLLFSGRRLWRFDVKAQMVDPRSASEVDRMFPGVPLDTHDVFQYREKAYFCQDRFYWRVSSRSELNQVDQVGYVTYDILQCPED
Chain of Stromelysin-1 (P08254 whole entry): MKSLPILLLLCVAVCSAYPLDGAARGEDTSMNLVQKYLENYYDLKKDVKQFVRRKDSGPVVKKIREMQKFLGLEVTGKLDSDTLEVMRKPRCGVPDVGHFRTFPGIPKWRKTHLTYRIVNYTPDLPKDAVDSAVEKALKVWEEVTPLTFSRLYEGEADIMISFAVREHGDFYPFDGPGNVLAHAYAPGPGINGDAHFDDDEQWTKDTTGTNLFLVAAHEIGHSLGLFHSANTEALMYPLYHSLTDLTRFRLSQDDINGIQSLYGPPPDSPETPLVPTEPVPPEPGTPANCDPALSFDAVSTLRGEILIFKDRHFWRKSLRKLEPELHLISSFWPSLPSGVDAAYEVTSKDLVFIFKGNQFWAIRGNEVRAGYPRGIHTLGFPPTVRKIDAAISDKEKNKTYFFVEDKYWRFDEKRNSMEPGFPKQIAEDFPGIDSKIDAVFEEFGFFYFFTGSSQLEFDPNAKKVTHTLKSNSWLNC

As for `CCCCc1ccc(C#Cc2ccc(S(=O)(=O)N[C@H](Cc3ccc(C(=O)c4ccccc4)cc3)C(=O)NO)s2)cc1`, the IC50 at Neutrophil collagenase turned out to be 440 nM; in experiment [1], 6600 nM; in [3] it was 340 nM; on Interstitial collagenase it was 37 µM; against Stromelysin-1 it was 84 nM; in [5], 50 nM. In experiment [6], this molecule had an IC50 of 4 nM. Moreover, the values for the Activity in experiment [2] and in [4] were 27.5% and 9.38%, respectively.
With `CCCCc1ccc(C#Cc2ccc(S(=O)(=O)NCC(=O)NO)s2)cc1`, the 50% inhibitory concentration (IC50) at Neutrophil collagenase worked out at 200 nM; in [1], 700 nM; in experiment [3] it was 34 nM; against Interstitial collagenase, 13 µM; against Stromelysin-1, 46 nM; in experiment [5], 79 nM. Moreover, half-maximal inhibition in [6] (IC50) required 1.5 nM. The Activity stood at 39.5% in [2] and 11.5% in [4].
On to `CCCCc1ccc(C#Cc2ccc(S(=O)(=O)N[C@H](Cc3ccc(OCc4ccccc4)cc3)C(=O)NO)s2)cc1`, for which the IC50 came out at 490 nM against Neutrophil collagenase; 2100 nM in experiment [1]; 38 nM in experiment [3]; 4.8 µM against Interstitial collagenase; 180 nM at Stromelysin-1; 63 nM in experiment [5]. The IC50 is 12 nM in experiment [7] and 2.3 nM in experiment [6]. The values for the Activity (in experiment [2]; in experiment [4]; in the experiment with U-87MG ATCC) were 42.6%, 12.3% and “Dose-dependent effect”, respectively.
For the molecule `CCCCc1ccc(C#Cc2ccc(S(=O)(=O)N3CSC[C@H]3C(=O)NO)s2)cc1`, the IC50 on Neutrophil collagenase was determined as 500 nM; in [1] it was 1600 nM; in [3], 170 nM; on Interstitial collagenase, 21 µM; against Stromelysin-1, 38 nM; in [5], 21 nM. In experiment [6], this molecule registered an IC50 of 2.5 nM. For the same molecule, the Activity worked out at 16% in experiment [2] and 17.8% in experiment [4].
As for `CCCCc1ccc(C#Cc2ccc(S(=O)(=O)N3Cc4ccccc4C[C@@H]3C(=O)NO)s2)cc1`, the IC50 against Neutrophil collagenase worked out at 30 nM; in experiment [1] it was 112 nM; in experiment [3], 3.4 nM; on Interstitial collagenase it was 6.7 µM; against Stromelysin-1 it was 11 nM; in experiment [5] it was 4.3 nM. This molecule also came in with an IC50 in experiment [6] of 1.3 nM. Also, the Activity in [2] came out at 35.9%; in [4] it was 13.6%.
For the molecule `CCCCc1ccc(C#Cc2ccc(S(=O)(=O)N[C@H](Cc3csc4ccccc34)C(=O)NO)s2)cc1`, the IC50 at Neutrophil collagenase is 1700 nM; in [1] it was 23000 nM; in experiment [3] it was 220 nM; at Interstitial collagenase, 56 µM; at Stromelysin-1 it was 320 nM; in [5], 650 nM. Further, the IC50 in experiment [6] amounted to 17 nM. For the same molecule, the values for the Activity in experiment [2] and in [4] were 34% and 14.4%, respectively.
Consider `CCCCc1ccc(C#Cc2ccc(S(=O)(=O)N[C@H](Cc3c[nH]c4ccccc34)C(=O)NO)s2)cc1`, for which the IC50 on Neutrophil collagenase worked out at 280 nM; in experiment [1], 1700 nM; in experiment [3], 76 nM; against Interstitial collagenase, 2.3 µM; at Stromelysin-1, 93 nM; in [5] it was 77 nM. Further, the Activity worked out at 48.4% in [2] and 6.8% in [4].
For the molecule `COc1ccc(S(=O)(=O)N(Cc2cccnc2)[C@@H](C(=O)NO)C(C)C)cc1.Cl` [CGS-27023A], the results for the Activity in experiment [2] and in experiment [4] were 28.3% and 10.8%, respectively. In [3], this molecule showed an IC50 of 1.5 nM.

What is called IC50 is the concentration that gives 50% inhibition. A higher IC50 goes with weaker potency in that assay.
